From BindingDB's records for doi:10.1016/j.bmc.2011.08.039 (Ludwig-Maximilians-University Munich, 2011)

How the values were obtained:
[1] = target: T1, Sodium- and chloride-dependent GABA transporter 3 (Mus musculus, UniProt P31650); test: Inhibition of mouse GAT3-mediated [3H]GABA uptake expressed in human HEK cells
T1 sequence (P31650 whole entry): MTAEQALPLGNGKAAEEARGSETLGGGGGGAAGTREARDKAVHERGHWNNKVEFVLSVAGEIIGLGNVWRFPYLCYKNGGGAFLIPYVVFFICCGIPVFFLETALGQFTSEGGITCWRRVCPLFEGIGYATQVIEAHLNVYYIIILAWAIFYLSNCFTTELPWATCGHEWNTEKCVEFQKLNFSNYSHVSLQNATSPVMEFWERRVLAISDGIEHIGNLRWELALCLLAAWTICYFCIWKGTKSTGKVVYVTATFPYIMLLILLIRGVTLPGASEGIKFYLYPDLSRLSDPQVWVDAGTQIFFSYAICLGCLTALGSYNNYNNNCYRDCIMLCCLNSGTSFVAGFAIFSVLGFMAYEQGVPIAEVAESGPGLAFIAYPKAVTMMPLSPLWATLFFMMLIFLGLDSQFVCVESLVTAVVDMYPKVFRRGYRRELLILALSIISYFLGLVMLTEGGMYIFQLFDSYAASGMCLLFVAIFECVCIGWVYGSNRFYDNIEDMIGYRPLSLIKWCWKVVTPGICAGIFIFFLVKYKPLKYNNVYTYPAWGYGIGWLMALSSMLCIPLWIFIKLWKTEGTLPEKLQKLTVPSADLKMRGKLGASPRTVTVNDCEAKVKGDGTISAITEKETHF
Method in brief: (§1)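 Specific [3H]GABA uptake was measured at the murine transporter subtype, and results are given as pIC50 ± SEM from three independent experiments, each run in triplicate.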

[2] = target: T2, Sodium- and chloride-dependent GABA transporter 2 (Mus musculus, UniProt P31649); test: Inhibition of mouse GAT2-mediated [3H]GABA uptake expressed in human HEK cells; method in brief: as §1
T2 sequence (P31649 whole entry): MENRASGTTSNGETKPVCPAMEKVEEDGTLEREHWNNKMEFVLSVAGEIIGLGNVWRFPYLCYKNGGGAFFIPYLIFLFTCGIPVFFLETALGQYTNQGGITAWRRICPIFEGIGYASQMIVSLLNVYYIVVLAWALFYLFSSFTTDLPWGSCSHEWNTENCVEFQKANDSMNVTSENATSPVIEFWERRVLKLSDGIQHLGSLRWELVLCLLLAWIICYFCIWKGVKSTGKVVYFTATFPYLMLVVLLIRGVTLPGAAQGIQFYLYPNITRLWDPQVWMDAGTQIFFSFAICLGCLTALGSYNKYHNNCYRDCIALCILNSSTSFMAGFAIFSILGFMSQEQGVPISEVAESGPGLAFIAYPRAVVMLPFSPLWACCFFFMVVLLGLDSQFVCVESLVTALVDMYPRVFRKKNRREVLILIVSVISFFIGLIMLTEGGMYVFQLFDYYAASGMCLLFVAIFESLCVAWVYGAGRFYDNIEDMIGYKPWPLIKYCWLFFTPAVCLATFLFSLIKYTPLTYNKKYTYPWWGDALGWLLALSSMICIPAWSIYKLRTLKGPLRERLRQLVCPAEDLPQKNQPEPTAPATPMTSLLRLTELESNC

[3] = Inhibition of mouse GAT3-mediated [3H]GABA uptake expressed in BHK cells
[4] = Inhibition of mouse GAT2-mediated [3H]GABA uptake expressed in BHK cells

IC50 [1] [µM]	IC50 [2] [µM]	SMILES	IC50 [3] [µM]	IC50 [4] [µM]
34.7	24.5	C(CNCc1nnnn1Cc1ccccc1)=C(c1ccccc1)c1ccccc1		
24.5		c1ccc(C(NCc2nnnn2C2CCCCC2)c2ccccc2)cc1		
44.7		c1ccc(Cn2nnnc2CNCC(c2ccccc2)c2ccccc2)cc1		
16.2		c1ccc(Cn2nnnc2CNC(c2ccccc2)c2ccccc2)cc1		
12.9	16.6	CC(C)(C)CC(C)(C)n1nnnc1CNCCCC(c1ccccc1)c1ccccc1		
40.7	15.5	c1ccc(Cn2nnnc2CNCCCC(c2ccccc2)c2ccccc2)cc1		
8.13		CC(C)(C)CC(C)(C)n1nnnc1CNCCC(c1ccccc1)c1ccccc1		
60.3		CC(C)(C)CC(C)(C)n1nnnc1CNC(c1ccccc1)c1ccccc1		
21.4		C(CCNCc1nnnn1C1CCCCC1)=C(c1ccccc1)c1ccccc1		
22.9	10.2	CC(C)(C)CC(C)(C)n1nnnc1CNCC=C(c1ccccc1)c1ccccc1		
12.3		CC(C)(C)CC(C)(C)n1nnnc1CNCCC=C(c1ccccc1)c1ccccc1		
18.2	24.5	C(CNCc1nnnn1C1CCCCC1)=C(c1ccccc1)c1ccccc1		
17.4	21.9	c1ccc(C(CCCNCc2nnnn2C2CCCCC2)c2ccccc2)cc1		

SMILES	IC50 [1] [µM]	IC50 [2] [µM]	IC50 [3] [µM]	IC50 [4] [µM]
COc1ccccc1C1(O)CCN(CCCn2c3ccccc3c3ccccc32)CC1	11.7	8.13	40.7	1.41
